INS promoter act: TRM-6 insulin promoter activation. activation, % at 2 µM. hit rate 0.81% among 130,000. TRM-6 cells, insulin promoter eGFP reporter, imaging; plate-scaled: unstimulated 0, stimulated control 100;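 active = activation at 2 µM above a set limit, confirmed on inspection of the cell images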;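 note: share of cells whose green reporter signal exceeds an intensity cutoff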
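Material: Human fetal islet-derived TRM-6 cells with tamoxifen-inducible insulin promoter–eGFP reporter | Medium: Low-glucose (5.5 mM) medium with tamoxifen | Probe or stimulus: Tamoxifen inducer, 0.75 µM, in seeding medium | Schedule: Tamoxifen pre-incubation 15 h overnight, then compound exposure 48 h at 37 °C | Detection: High-content imaging of fixed cells with Hoechst nuclear stain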
Numbers stand for hits; n = inactive; [ ] = dose if it differs, or a comment. Shown is part of a subset that was picked to be rich in hits.

SMILES	INS promoter act
Cc1cc(O)ccc1NC(=O)CCN1C(=O)c2ccc([N+](=O)[O-])cc2C1=O	n
O=C(CN1CCC(n2cnc3cc(F)ccc32)CC1)Nc1ccccc1Br	n
CO/N=C/C(C#N)=C/c1cc(C(=O)c2ccccc2)cn1C	n
COc1cc(NC(=O)c2ccc3c(c2)OCO3)c2ncccc2c1	412
CCn1c(CC(=O)Nc2ccc(C)c(Cl)c2)nnc1SCC(=O)Nc1nc(C)cs1	450
CCN(CC)c1ccc2c(C)c(-c3ccc(N)cc3)c(=O)oc2c1	n
CN1c2cccc3cccc(c23)N(C)C1(C)C	n
CCOC(=O)C1=C(N)OC(CCl)=C(C#N)C1c1ccsc1 (centres undefined)	n
O=C(NCC1CCCO1)c1cc(-c2ccc(Cl)cc2Cl)on1 (centres undefined)	86
O=C(NCc1cccnc1)C1c2ccccc2C(=O)N1Cc1ccco1 (centres undefined)	n
CCN1c2ccccc2NC2C1C(C(C)=O)C(=O)N2c1ccc(Cl)cc1 (centres undefined)	133.3
COC(=O)CCc1nc2ccccc2[nH]c1=O	n
CC(C)C(c1nnnn1C1CCCCC1)N1CCN(c2ncccn2)CC1 (centres undefined)	n
Cc1nccn1CC(O)Cn1c2ccccc2c2ccccc21 (centres undefined)	n
C[C@H](NC(N)=O)C(=O)OCC(=O)NCc1cccs1	n
Cc1cccc(NC(=S)N/C(=N/S(=O)(=O)c2ccccc2)c2ccccc2)c1	n
Cc1ccc(C(=O)N/C(=C\c2cccs2)C(=O)NC2CCCCC2)cc1	400.0
O=C(CNC(=O)c1ccccc1Cl)N/N=C/C=C/c1ccccc1	n
CCCc1ccccc1OCCNC(=O)c1cc(=O)n(C)c(=O)n1C	n
CCOc1cc(NC(=O)c2ccco2)c(OCC)cc1NC(=O)Cc1cccc(OC)c1	n
CC(=O)Nc1ccc(S(=O)(=O)Nc2nccc(/C=C/c3ccc(Cl)cc3)n2)cc1	n
CCOc1ccc(NC(=O)c2cccc(OC(=S)N3CCOCC3)c2)cc1	n
Cc1ccc(-c2nnn(CC(=O)N(c3cccc(F)c3)C(C(=O)NC3CCCC3)c3ccco3)n2)o1 (centres undefined)	n
COc1ccc(Br)cc1CNC(=O)C1CCN(S(=O)(=O)N2CCCCC2)CC1	169
COc1ccc(CCNC(=O)Cn2cnc3scc(-c4ccccc4)c3c2=O)cc1OC	n
SMILES	INS promoter act
O=C(O)c1ccc(COc2ccc(Cl)cc2)o1	n
Cc1ccc(C(=O)Nc2ccc3nc(C)sc3c2)s1	562
Cc1cccc(N(C(=O)Cn2nnc3ccccc32)C(C(=O)NCc2ccco2)c2ccncc2)c1C (centres undefined)	n
COc1ccc(Br)cc1C(=O)Nc1ccc(N2CCN(S(C)(=O)=O)CC2)cc1	n
COc1ccccc1CNC(=O)C1CCCN(S(C)(=O)=O)C1 (centres undefined)	n
CCNC(=O)C/C(C)=N/NC(=O)C(=O)Nc1ccc(CC)cc1	n
O=[N+]([O-])c1ccc(COc2ccc(CNc3ccccc3)cc2)cc1	n
CCOC(=O)C(=O)NC(C)CCc1ccccc1 (centres undefined)	n
O=C(NCc1ccccc1)c1ccc(CN2CCOCC2)cc1	n
N#Cc1cccc(NC(=S)Nc2ccccc2)c1	n
CC1SCC(=O)N(CC(=O)Nc2ccc3c(c2)OCCO3)C1=O (centres undefined)	n
CCOC(=O)c1ccc2c(c1)nc(-c1ccc(F)cc1)c1nccn12	n
COc1cc(C(=O)NCC(c2ccccc2)N(C)C)ccc1OCC(=O)N1CCOCC1 (centres undefined)	n
Cc1cc(=O)[nH]c2c(N=Nc3ccc(O)cc3)c(N)nn12	383.3
CCNC(=S)N1CCC(c2nc3ccccc3s2)CC1	n
CCCCC/C(=N\NC(=O)CCC(=O)NCc1ccccc1)c1ccccc1	371
CCN1CCCC1CNCc1ccccc1OCc1ccc(F)cc1 (centres undefined)	97
O=C1C2CC=CCC2C(=O)N1c1ccc(NCCc2ccc(O)cc2)c([N+](=O)[O-])c1 (centres undefined)	n
O=C(CN1CCOCC1)Nc1ccc(S(=O)(=O)NC2CCCCC2)cc1	200
O=C(NCCC1=CCCCC1)C(=O)NCC(c1ccco1)N1CCN(c2ccccc2F)CC1 (centres undefined)	n
CCOc1ccccc1-n1c(SCC(N)=O)nc2ccccc2c1=O	n
CC1=CC(C)(C)N(C(=O)Nc2ccccc2)c2ccccc21	n
O=S(=O)(/N=C(/Nc1ccccn1)c1ccccc1)c1ccccc1	196
O=C(Cn1c(=O)n(-c2ccc(F)cc2)c(=O)c2sccc21)c1ccccc1	n
CCCCN1C(=O)C(=O)N(c2ccccc2)C1=S	n
SMILES	INS promoter act
Cc1cc(C)nc(NC(=S)Nc2ccc(Br)cc2Cl)c1	n
CS(=O)(=O)c1ccc(C(=O)N2CCN(Cc3ccccc3)CC2)cc1	n
O=C(NCC1CCCO1)C1c2ccccc2C(=O)N1C1CCCCCCC1 (centres undefined)	n
O=C(NC(NC(=S)Nc1ccc(Cl)cc1Cl)C(Cl)(Cl)Cl)c1cccc([N+](=O)[O-])c1 (centres undefined)	n
C=CCc1c(OC)ccc2ccc(=O)oc12	n
CCCNCC1C(Oc2ccc(Cl)cc2)C(=O)N1c1ccccc1C (centres undefined)	n
CCOC(=O)N1CCN(C(=O)C2CCCN(S(=O)(=O)c3ccc(C)cc3)C2)CC1 (centres undefined)	n
CCOc1cc(NC(=O)c2cccs2)c(OCC)cc1NC(=O)c1ccco1	n
Cc1ccc(C(CC(=O)O)Nc2nc(N3CCOCC3)nc(N3CCOCC3)n2)cc1 (centres undefined)	n
CC/C(C)=C1\SC(N2CCOCC2)=NC1=O	n
CCCn1c(SCC(=O)c2c[nH]c3ccccc23)nnc1-c1ccncc1	n
COc1ccc(C(C)C)cc1S(=O)(=O)n1ccnc1C	n
O=C(CC1Sc2ccccc2NC1=O)c1ccc(Br)cc1 (centres undefined)	n
COC(=O)C1=C(C)N(c2cccc(C(C)=O)c2)C(=O)C1	475.0
COc1ccc(C(=O)NC2(C(F)(F)F)C(=O)Nc3c2c(=O)[nH]c(=O)n3CCc2ccc(OC)c(OC)c2)cc1 (centres undefined)	n
NC(=O)C1CCN(C(=O)OCc2ccccc2)CC1	n
CC(NC(=S)Nc1c(Br)cccc1OC(F)F)C(C)(C)C (centres undefined)	n
O=C(Nc1ncc(Cc2ccc(SC(F)F)cc2)s1)c1ccc(OC(F)F)cc1	n
COc1ccc(C(=O)N2CCOC2CNC(=O)C(=O)NCc2ccco2)cc1 (centres undefined)	n
COc1ccc2cc(-c3cc(C(=O)OCC(=O)Nc4c(C)n(C)n(-c5ccccc5)c4=O)c4ccccc4n3)ccc2c1	325.0
COc1ccc(NCc2nnc(SCC(=O)Nc3cc(C(F)(F)F)ccc3Cl)o2)cc1	n
CCOc1ccc(CC(=O)Nc2ccc(NC(=O)c3ccco3)cc2)cc1OCC	100.0
COc1ccc(-c2nnc(SCC(=O)Nc3ccccc3OC)o2)cc1	n
COCc1cc(C)nc(OCC(=O)N/N=C/c2ccc(C)o2)c1C#N	n
O=C(Nc1cccc2ccccc12)c1cn(-c2ccccc2)nc1-c1cccs1	n
SMILES	INS promoter act
CC[n+]1c(/C=C/C=C/N(C(C)=O)c2ccccc2)sc2cc(OC)ccc21	270
CCOC(=O)C(Cc1ccc(Cl)cc1Cl)c1ccno1 (centres undefined)	n
O=C(CCn1c(=S)[nH]c2ccccc2c1=O)NCCc1ccc(Cl)cc1	n
O=C(CN1C(=O)S/C(=C/C=C/c2ccccc2)C1=O)Nc1ccc(C(=O)O)cc1	550
Cc1nn(C)cc1C(C(=O)NC1CCCCC1)N(C(=O)c1cnccn1)c1ccc(Oc2ccccc2)cc1 (centres undefined)	n
CSc1nsc(NC(=O)Cc2ccccc2)n1	103.2
Cc1ccc(C(=O)CC(=O)c2cccc(F)c2)c(O)c1	n
Cc1ccc(OCC(=O)Nc2ccc([N+](=O)[O-])cc2)cc1	n
CCOC(=O)c1c(NC(=O)CN2CCOCC2)sc(C(=O)NC)c1C	n
O=C(Nc1ccc([N+](=O)[O-])cc1)Nc1nc(-c2ccc(Cl)s2)cs1	n
